Data on 24 molecules can be found in ChEMBL document CHEMBL1157834, “Structure-activity relationships of carbocyclic 6-benzylthioinosine analogues as subversive substrates of Toxoplasma gondii adenosine kinase” (Bioorg Med Chem, 2010).

SMILES strings stand for the structures.

The target of one assay is T1, Adenosine kinase (Toxoplasma gondii, UniProt Q9TVW2).
T1 sequence (Q9TVW2 whole entry): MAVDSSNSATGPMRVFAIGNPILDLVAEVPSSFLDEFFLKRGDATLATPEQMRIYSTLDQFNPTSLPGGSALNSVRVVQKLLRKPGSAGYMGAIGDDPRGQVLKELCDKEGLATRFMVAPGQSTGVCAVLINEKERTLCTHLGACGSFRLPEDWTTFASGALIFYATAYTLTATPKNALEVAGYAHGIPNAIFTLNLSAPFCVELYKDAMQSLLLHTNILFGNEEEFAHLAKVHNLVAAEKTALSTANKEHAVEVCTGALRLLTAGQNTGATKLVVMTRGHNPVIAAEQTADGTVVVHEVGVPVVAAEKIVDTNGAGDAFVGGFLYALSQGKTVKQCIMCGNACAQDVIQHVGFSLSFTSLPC
In words: Binding affinity to Toxoplasma gondii adenosine kinase after 20 mins by radioactivity method. In a few lines: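 Purified cloned T. gondii adenosine kinase in 50 mM Tris–Cl pH 7.4 with 2.5 mM ATP, 5 mM MgCl₂, 5 mM creatine phosphate, creatine kinase and [8-¹⁴C]adenosine (55 Ci/mol), with or without varied compound, at 37 °C under linear conditions. Stopped by boiling; adenosine and AMP separated by TLC (CHCl₃/MeOH/AcOH 102:12:6) and radioactivity quantified. Apparent Ki taken as apparent Km. ≥2 experiments in triplicate.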

The target of assay [1] is T2, Adenosine kinase (Toxoplasma gondii) (UniProt Q9TVW2).
T2 sequence (whole entry): T1 sequence (Q9TVW2 whole entry)
Kind of assay: Ratio of Km for carbocyclic 6-benzylthioinosine to Km for drug for binding affinity to Toxoplasma gondii adenosine kinase after 20 mins by radioactivity method.

Assay [2] relates to Toxoplasma gondii. In words: Antimicrobial activity against wild-type Toxoplasma gondii RH infected in human CRL1634 cells assessed as intracellular parasite survival at 5 uM after 18 hrs by [5,6-[…]]uracil-based scintillation counting. The assay is classed as functional. In a few lines: (§1)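 Confluent human foreskin fibroblasts (≤20 passages, RPMI-1640) plated ~5×10⁵/well for 24 h at 37 °C, 5% CO₂. Infected with isolated tachyzoites in 3% FBS medium, 1 parasite/cell, for 1 h, then washed with 10% FBS medium. Compounds in 50% ethanol added to 0–50 µM (final ethanol 2.5%). After 18 h, drug-free medium with [5,6-³H]uracil (5 µCi/mL) for 6 h. TCA precipitates collected on glass-fiber filters and counted by scintillation. Growth taken as % uptake of treated vs untreated; ≥2 experiments in triplicate.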

Assay [3] deals with Toxoplasma gondii. Kind of assay: Antimicrobial activity against wild-type Toxoplasma gondii RH infected in human CRL1634 cells assessed as intracellular parasite survival at 10 uM after 18 hrs by [5,6-[…]]uracil-based scintillation counting. The assay is classed as functional. In a few lines:
as §1

Assay [4] relates to Toxoplasma gondii. In words: Antimicrobial activity against wild-type Toxoplasma gondii RH infected in human CRL1634 cells assessed as intracellular parasite survival at 25 uM after 18 hrs by [5,6-[…]]uracil-based scintillation counting. Type of assay: functional. In a few lines:
as §1

Assay [5] concerns Toxoplasma gondii. In words: Antimicrobial activity against wild-type Toxoplasma gondii RH infected in human CRL1634 cells assessed as intracellular parasite survival at 50 uM after 18 hrs by [5,6-[…]]uracil-based scintillation counting. Type of assay: functional. In a few lines: as §1
Assay [6] concerns Toxoplasma gondii. In words: Antimicrobial activity against adenosine kinase deficient Toxoplasma gondii TgAK-3 infected in human CRL1634 cells assessed as intracellular parasite survival at 5 uM after 18 hrs by [5,6-[…]]uracil-based scintillation counting. Type of assay: functional. In a few lines:
as §1

Assay [7] concerns Toxoplasma gondii. Kind of assay: Antimicrobial activity against adenosine kinase deficient Toxoplasma gondii TgAK-3 infected in human CRL1634 cells assessed as intracellular parasite survival at 10 uM after 18 hrs by [5,6-[…]]uracil-based scintillation counting. Type of assay: functional. In a few lines: as §1
In assay [8] the test system is Toxoplasma gondii. In words: Antimicrobial activity against adenosine kinase deficient Toxoplasma gondii TgAK-3 infected in human CRL1634 cells assessed as intracellular parasite survival at 25 uM after 18 hrs by [5,6-[…]]uracil-based scintillation counting. The assay is classed as functional. In a few lines:
as §1

The subject of assay [9] is Toxoplasma gondii. In words: Antimicrobial activity against adenosine kinase deficient Toxoplasma gondii TgAK-3 infected in human CRL1634 cells assessed as intracellular parasite survival at 50 uM after 18 hrs by [5,6-[…]]uracil-based scintillation counting. Type of assay: functional. In a few lines:
as §1

Assay [10] deals with Toxoplasma gondii. In words: Antimicrobial activity against Toxoplasma gondii infected in human CRL1634 cells assessed as intracellular parasite survival at 25 uM after 18 hrs by [5,6-[…]]uracil-based scintillation counting. Type of assay: functional. In a few lines: as §1
The test system of assay [11] is Toxoplasma gondii (RH strain). Kind of assay: Activity against Toxoplasma gondii RH in human CRL1634 cells after 18 hrs by [5,6-3H]uracil incorporation assay.
The species named for assay [12] is Homo sapiens. In words: Cytotoxicity against uninfected human CRL1634 cells assessed as cell viability at 5 uM after 48 hrs by MTT assay. In general terms: Formazan colour is commonly taken as a measure of viable cells.
Assay [13] is filed under the species Homo sapiens. In words: Cytotoxicity against uninfected human CRL1634 cells assessed as cell viability at 10 uM after 48 hrs by MTT assay.

As a reminder, the Ki is the dissociation constant of the complex between target and ligand, obtained from inhibition or displacement. Regarding `OC[C@H]1C[C@@H](n2cnc3c(SCc4cccc(C(F)(F)F)c4)ncnc32)[C@H](O)[C@@H]1O`, the Ki at Adenosine kinase was 22.2 µM.

As a reminder, the IC50 is the midpoint of a concentration-inhibition curve. On to `Cc1ccc(CSc2ncnc3c2ncn3[C@@H]2C[C@H](CO)[C@@H](O)[C@H]2O)cc1`, for which the Ki at Adenosine kinase is 7.5 µM. Also, the Ratio in assay [1] turned out to be 14. The Activity in the assay on Toxoplasma gondii [2] stood at 43%; in the assay on Toxoplasma gondii [3], 2.5%; in the assay with Toxoplasma gondii [4], 0%; in the assay with Toxoplasma gondii [5] it was 0%; in the assay on Toxoplasma gondii [6], 99%; in the assay with Toxoplasma gondii [7], 100%. The Activity in the assay on Toxoplasma gondii [8], in the assay on Toxoplasma gondii [9], in the assay on Toxoplasma gondii [10], in the assay filed under Homo sapiens [12] and in the assay listed under Homo sapiens [13] was 100% in each case. Also, 11.9 µM corresponded to half-maximal inhibition in assay [11] (IC50).

With `OC[C@H]1C[C@@H](n2cnc3c(SCc4ccc(Cl)cc4Cl)ncnc32)[C@H](O)[C@@H]1O`, the Ki at Adenosine kinase stood at 60.7 µM.

Regarding `COC(=O)c1ccc(CSc2ncnc3c2ncn3[C@@H]2C[C@H](CO)[C@@H](O)[C@H]2O)cc1`, on Adenosine kinase, the Ki was found to be 40.9 µM.

Take `CCc1nc(N)nc(N)c1-c1ccc(Cl)cc1` [PYRIMETHAMINE]: the Activity is 99% in the assay with Toxoplasma gondii [2]; 55% with Toxoplasma gondii [3]; 25% in the assay with Toxoplasma gondii [4]; 23% in the assay on Toxoplasma gondii [5]; 108% in the assay with Toxoplasma gondii [10]; 101% in the assay filed under Homo sapiens [12]. The Activity in the assay filed under Homo sapiens [13] was 100%. This molecule gave an IC50 in assay [11] of 16.1 µM.

Take `COc1ccc(CSc2ncnc3c2ncn3[C@@H]2C[C@H](CO)[C@@H](O)[C@H]2O)cc1`: on Adenosine kinase, the Ki was 62 µM.

For the molecule `OC[C@H]1C[C@@H](n2cnc3c(SCc4ccc(Cl)cc4)ncnc32)[C@H](O)[C@@H]1O`, the Ki at Adenosine kinase was 15.6 µM. In addition, the Activity with Toxoplasma gondii [2] was determined as 73%; with Toxoplasma gondii [3], 12%; in the assay with Toxoplasma gondii [4] it was 0%; with Toxoplasma gondii [5], 0%; in the assay on Toxoplasma gondii [6] it was 100%; in the assay on Toxoplasma gondii [7] it was 100%. In addition, the Activity in the assay with Toxoplasma gondii [8], in the assay with Toxoplasma gondii [9], with Toxoplasma gondii [10], in the assay listed under Homo sapiens [12] and in the assay filed under Homo sapiens [13] was 100% each time. Also, inhibition in assay [11] was half-maximal at 14.5 µM (IC50).

With `OC[C@H]1C[C@@H](n2cnc3c(SCc4ccccc4Cl)ncnc32)[C@H](O)[C@@H]1O`, the Ki at Adenosine kinase amounted to 24.2 µM.

On to `OC[C@H]1C[C@@H](n2cnc3c(SCc4c(F)cccc4Cl)ncnc32)[C@H](O)[C@@H]1O`, for which the Ki on Adenosine kinase is 31.3 µM.

As for `O=[N+]([O-])c1ccc(CSc2ncnc3c2ncn3[C@@H]2C[C@H](CO)[C@@H](O)[C@H]2O)cc1`, the Ki at Adenosine kinase is 94.1 µM.

Regarding `CS(=O)(=O)c1ccc(CSc2ncnc3c2ncn3[C@@H]2C[C@H](CO)[C@@H](O)[C@H]2O)cc1`, at Adenosine kinase, the Ki was 73.7 µM.

As to `OC[C@H]1O[C@@H](n2cnc3c(SCc4ccccc4)ncnc32)[C@H](O)[C@@H]1O` [6-BENZYLTHIOINOSINE], at Adenosine kinase, the Ki is 14.3 µM.

`Nc1ccc(S(=O)(=O)Nc2ncccn2)cc1` [SULFADIAZINE]: the Activity in the assay with Toxoplasma gondii [2] was 93%; in the assay with Toxoplasma gondii [3], 58%; with Toxoplasma gondii [4], 53%; in the assay with Toxoplasma gondii [5] it was 46%; with Toxoplasma gondii [10], 100%; in the assay listed under Homo sapiens [12] it was 98%. Moreover, the Activity in the assay filed under Homo sapiens [13] came out at 100%. In assay [11], the IC50 worked out at 27.3 µM.

In the case of `Cc1ccccc1CSc1ncnc2c1ncn2[C@@H]1C[C@H](CO)[C@@H](O)[C@H]1O`, the Ki at Adenosine kinase turned out to be 24.9 µM.

As to `Cc1cc(C)c(CSc2ncnc3c2ncn3[C@@H]2C[C@H](CO)[C@@H](O)[C@H]2O)c(C)c1`, the Ki at Adenosine kinase stood at 63.1 µM.

As to `OC[C@H]1C[C@@H](n2cnc3c(SCc4ccc(F)cc4)ncnc32)[C@H](O)[C@@H]1O`, the Ki on Adenosine kinase came out at 31.9 µM.

As to `OC[C@H]1C[C@@H](n2cnc3c(SCc4ccc(Cl)c(Cl)c4)ncnc32)[C@H](O)[C@@H]1O`, on Adenosine kinase, the Ki was 16.8 µM.

As to `OC[C@H]1C[C@@H](n2cnc3c(SCc4ccccc4F)ncnc32)[C@H](O)[C@@H]1O`, the Ki at Adenosine kinase was found to be 54.8 µM.

Turning to `OC[C@H]1C[C@@H](n2cnc3c(SCc4ccc(OC(F)(F)F)cc4)ncnc32)[C@H](O)[C@@H]1O`, the Ki at Adenosine kinase was 65.5 µM.

Regarding `N#Cc1ccc(CSc2ncnc3c2ncn3[C@@H]2C[C@H](CO)[C@@H](O)[C@H]2O)cc1`, on Adenosine kinase, the Ki was 129 µM.

Regarding `O=[N+]([O-])c1cccc(CSc2ncnc3c2ncn3[C@@H]2C[C@H](CO)[C@@H](O)[C@H]2O)c1`, at Adenosine kinase, the Ki was found to be 26.6 µM.

For the molecule `OC[C@H]1C[C@@H](n2cnc3c(SCc4ccc(Br)cc4)ncnc32)[C@H](O)[C@@H]1O`, on Adenosine kinase, the Ki came to 21.1 µM.

With `OC[C@H]1C[C@@H](n2cnc3c(SCc4ccccc4)ncnc32)[C@H](O)[C@@H]1O`, on Adenosine kinase, the Ki was 105 µM.

Turning to `Cc1cccc(CSc2ncnc3c2ncn3[C@@H]2C[C@H](CO)[C@@H](O)[C@H]2O)c1`, the Ki on Adenosine kinase worked out at 26.8 µM.
